Measured values from ChEMBL document CHEMBL1287774, “Discovery of new azaindole-based PI3Kα inhibitors: apoptotic and antiangiogenic effect on cancer cells” (Bioorg Med Chem Lett, 2010).

Key:
[1] = target: Phosphatidylinositol 4,5-bisphosphate 3-kinase catalytic subunit alpha isoform (Homo sapiens, UniProt P42336); assay: Inhibition of PI3Kalpha
T47D [2] = assay: Induction of apoptosis in human T47D cells assessed as increase in late apoptotic cells at 50 uM after 24 hrs using annexin-V FITC and PI staining by flow cytometric analysis relative to control; format: functional
Outline: (§1)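 T47D cells treated with various compound concentrations for 24 h, then stained with Annexin V-FITC and PI and analysed by flow cytometry. Early-apoptotic cells are Annexin V-positive/PI-negative. Changes are expressed relative to untreated control.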

T47D [3] = assay: Induction of apoptosis in human T47D cells assessed as increase in non-viable cells at 10 uM after 24 hrs using annexin-V FITC and PI staining by flow cytometric analysis relative to control; format: functional; outline: as §1
T47D [4] = assay: Induction of apoptosis in human T47D cells assessed as increase in early apoptotic cells at 50 uM after 24 hrs using annexin-V FITC and PI staining by flow cytometric analysis relative to control; format: functional; outline: as §1
T47D [5] = assay: Induction of apoptosis in human T47D cells assessed as increase in early apoptotic cells at 10 uM after 24 hrs using annexin-V FITC and PI staining by flow cytometric analysis relative to control; format: functional; outline: as §1
T47D [6] = assay: Induction of apoptosis in human T47D cells assessed as decrease in viable cells at 10 uM after 24 hrs using annexin-V FITC and PI staining by flow cytometric analysis relative to control; format: functional; outline: as §1
SK-BR-3 = assay: Antiproliferative activity against human SKBR3 cells by MTT assay; format: functional, cell-based
Outline: (§2)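 Human breast cancer cultures (T47D, SK-BR3, MCF-7) exposed to compound. Cell viability is read by MTT and expressed as growth IC50.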

T47D [7] = assay: Induction of apoptosis in human T47D cells assessed as decrease in viable cells at 1 uM after 24 hrs using annexin-V FITC and PI staining by flow cytometric analysis relative to control; format: functional; outline: as §1
HUVEC [8] = assay: Antiangiogenic activity against HUVEC assessed as inhibition of tubular network formation on matrigels beds; format: functional, cell-based; settings: Homo sapiens
Outline: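 HUVECs plated onto Matrigel beds and treated with DMSO vehicle or compound at 0.1, 1 and 10 µM. Read-out is formation of a capillary-like tubular network, assessed from representative images.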

T47D [9] = assay: Induction of apoptosis in human T47D cells assessed as increase in non-viable cells at 50 uM after 24 hrs using annexin-V FITC and PI staining by flow cytometric analysis relative to control; format: functional; outline: as §1
T47D [10] = assay: Induction of apoptosis in human T47D cells assessed as increase in late apoptotic cells at 1 uM after 24 hrs using annexin-V FITC and PI staining by flow cytometric analysis relative to control; format: functional; outline: as §1
T47D [11] = assay: Induction of apoptosis in human T47D cells assessed as increase in non-viable cells at 1 uM after 24 hrs using annexin-V FITC and PI staining by flow cytometric analysis relative to control; format: functional; outline: as §1
T47D [12] = assay: Induction of apoptosis in human T47D cells assessed as decrease in viable cells at 50 uM after 24 hrs using annexin-V FITC and PI staining by flow cytometric analysis relative to control; format: functional; outline: as §1
T47D [13] = assay: Induction of apoptosis in human T47D cells assessed as increase in early apoptotic cells at 1 uM after 24 hrs using annexin-V FITC and PI staining by flow cytometric analysis relative to control; format: functional; outline: as §1
T47D [14] = assay: Induction of apoptosis in human T47D cells assessed as increase in late apoptotic cells at 10 uM after 24 hrs using annexin-V FITC and PI staining by flow cytometric analysis relative to control; format: functional; outline: as §1
T47D [15] = assay: Antiproliferative activity against human T47D cells by MTT assay; format: functional, cell-based; outline: as §2
HUVEC [16] = assay: Antiangiogenic activity against HUVEC assessed as inhibition of wound-induced migration of cells to non-wounded region; format: functional, cell-based; settings: Homo sapiens
Outline: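 HUVEC wound-induced migration assay. Migration is quantified by counting the cells that moved beyond the reference line into the non-wounded region.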

MCF7 = assay: Antiproliferative activity against human MCF7 cells assessed as by MTT assay; format: functional, cell-based; outline: as §2

Phosphatidylinositol 4,5-bisphosphate 3-kinase catalytic subunit alpha isoform, sequence (P42336 whole entry, canonical isoform): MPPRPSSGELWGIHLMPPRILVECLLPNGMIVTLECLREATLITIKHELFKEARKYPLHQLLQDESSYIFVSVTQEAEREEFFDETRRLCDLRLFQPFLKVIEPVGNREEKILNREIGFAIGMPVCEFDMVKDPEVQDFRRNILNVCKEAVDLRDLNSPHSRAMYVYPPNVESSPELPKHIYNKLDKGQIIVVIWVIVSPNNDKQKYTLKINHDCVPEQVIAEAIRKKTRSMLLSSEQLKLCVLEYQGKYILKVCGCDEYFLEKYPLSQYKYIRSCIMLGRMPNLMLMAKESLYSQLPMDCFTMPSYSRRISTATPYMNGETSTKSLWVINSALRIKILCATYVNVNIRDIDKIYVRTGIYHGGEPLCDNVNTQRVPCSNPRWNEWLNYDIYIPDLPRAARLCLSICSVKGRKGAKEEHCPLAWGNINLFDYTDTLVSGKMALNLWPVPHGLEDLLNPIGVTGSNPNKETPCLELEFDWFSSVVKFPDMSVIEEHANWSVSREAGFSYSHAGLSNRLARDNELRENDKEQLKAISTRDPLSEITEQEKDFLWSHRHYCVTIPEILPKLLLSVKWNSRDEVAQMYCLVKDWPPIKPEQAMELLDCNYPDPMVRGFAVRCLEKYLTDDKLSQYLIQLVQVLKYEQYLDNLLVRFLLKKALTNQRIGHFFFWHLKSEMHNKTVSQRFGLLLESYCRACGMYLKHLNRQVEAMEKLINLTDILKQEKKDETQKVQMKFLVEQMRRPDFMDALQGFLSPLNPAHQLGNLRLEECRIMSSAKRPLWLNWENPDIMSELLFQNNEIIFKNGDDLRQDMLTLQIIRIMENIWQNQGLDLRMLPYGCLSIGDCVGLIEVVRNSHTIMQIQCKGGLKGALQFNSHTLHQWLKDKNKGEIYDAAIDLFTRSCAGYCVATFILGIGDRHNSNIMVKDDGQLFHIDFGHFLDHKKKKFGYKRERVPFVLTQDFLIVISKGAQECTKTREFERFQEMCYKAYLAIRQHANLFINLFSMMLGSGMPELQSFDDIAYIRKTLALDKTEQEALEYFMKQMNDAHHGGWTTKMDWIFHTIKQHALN

O=S(=O)(Nc1cncc(-c2cnc3[nH]ccc3c2)c1)c1ccccc1
IC50 [1]: 5.2 µM

COc1ccc(-c2c[nH]c3ncc(-c4cncc(N)c4)cc23)cc1OC
IC50 [1]: 0.46 µM

CC(=O)c1c[nH]c2ncc(-c3cncc(NS(=O)(=O)c4ccccc4)c3)cc12
IC50 [1]: 0.62 µM

COc1ccc(-c2c[nH]c3ncc(-c4cnc(N)c(NS(=O)(=O)N5CCOCC5)c4)cc23)cc1OC
Activity (T47D [2]): 47.5% | Activity (T47D [3]): 2.86% | Activity (T47D [4]): 28.24% | Activity (T47D [5]): 1.52% | Activity (T47D [6]): 90.61% | IC50 (SK-BR-3): 3.7 µM | Activity (T47D [7]): 94.44% | Activity (HUVEC [8]): Dose-dependent effect | Activity (T47D [9]): 7.32% | Activity (T47D [10]): 3.04% | Activity (T47D [11]): 0.96% | Activity (T47D [12]): 19.64% | Activity (T47D [13]): 1.56% | Activity (T47D [14]): 4.98% | IC50 (T47D [15]): 0.7 µM | Activity (HUVEC [16]): Dose-dependent effect

O=S(=O)(Nc1cncc(-c2cnc3[nH]cc(-c4cccnc4)c3c2)c1)c1ccccc1
IC50 (SK-BR-3): 12 µM | IC50 [1]: 0.012 µM | IC50 (T47D [15]): 3.6 µM | IC50 (MCF7): 6.8 µM

N#Cc1cccc(-c2c[nH]c3ncc(-c4cncc(NS(=O)(=O)c5ccc(F)cc5F)c4)cc23)c1
IC50 [1]: 0.027 µM

N#Cc1cccc(-c2c[nH]c3ncc(-c4cnc(N)c(NS(=O)(=O)N5CCOCC5)c4)cc23)c1
IC50 [1]: 0.13 µM

COc1ccc(-c2c[nH]c3ncc(-c4cccc(NS(=O)(=O)c5ccccc5)c4)cc23)cc1OC
IC50 [1]: 1.6 µM

COc1ccc(-c2c[nH]c3ncc(-c4cnc(N)c(NS(=O)(=O)c5ccc(F)cc5F)c4)cc23)cc1OC
IC50 [1]: 0.003 µM

COc1ccc(-c2c[nH]c3ncc(-c4cncc(NS(=O)(=O)c5ccccc5)c4)cc23)cc1OC
IC50 (SK-BR-3): 22 µM | IC50 [1]: 0.012 µM | IC50 (T47D [15]): 8.5 µM

N#Cc1cccc(-c2c[nH]c3ncc(-c4cncc(NS(=O)(=O)c5ccccc5)c4)cc23)c1
IC50 [1]: 0.031 µM

CC(=O)c1c[nH]c2ncc(-c3cnc(N)c(NS(=O)(=O)N4CCOCC4)c3)cc12
IC50 [1]: 0.73 µM

CS(=O)(=O)Nc1cccc(-c2c[nH]c3ncc(-c4cncc(NS(=O)(=O)c5ccccc5)c4)cc23)c1
IC50 [1]: 0.95 µM
